From PubChem BioAssay
Yeast life ext: extends the lifespan of yeast; S. cerevisiae growth with nicotinamide, OD615; deaD strain in restrictive glucose medium; inhibition of the nicotinamide effect, % at 10 µM; hit rate 0.68% among 130,000;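 active = inhibition above a set limit, placed 3 SD over the median of all compounds, cut at about 26% in these data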;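 also: 0% = nicotinamide-treated wells and 100% = cells grown without nicotinamide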
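Buffer or medium: CSMM-D glucose medium, restrictive; test system: modified budding yeast, DeaD strain; compound: single dose 10 µM compound, 0.25% DMSO; schedule: culture preincubation 4 h, compound exposure 48 h, both 30 °C; detection: optical density (absorbance) at 615 nm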
b-catenin transl: alters nuclear translocation of beta-catenin in HeLa cells | immunofluorescence imaging | nuclear translocation activity, % at 5 µM | AID 1665 | hit rate 0.3% among 190,000;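 active = nuclear translocation activity above 50% at 5 µM, with a well cell count of 50 or more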;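 also: per-cell ratio of nuclear to cytoplasmic median beta-catenin stain intensity; plate controls were DMSO negative control for no effect and GSK-3 inhibitor IX positive control for full effect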
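System: Human HeLa cells, endogenous beta-catenin | Compound dosing: 5 µM primary, 0.02–20 µM confirmation | Timing: 24 h compound exposure at 37°C, 5% CO2 | Measured by: Fluorescence imaging of beta-catenin antibody stain plus DAPI | Read-out basis: % activation of per-cell nuclear versus cytoplasmic median beta-catenin signal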
Efa HMGR inh: inhibitors of class II HMG-CoA reductase from Enterococcus faecalis. purified E. faecalis HMGR, NADPH absorbance 340 nm kinetic. inhibition, % at 10 µM. hit rate 0.41% among 190,000;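 active = inhibition above a set limit, the median over all tested compounds plus 3 SD, cut at about 9.5% in these data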;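 also: enzyme runs in reverse so mevalonate oxidation gives rising NADPH absorbance; 0% = complete reaction with DMSO and 100% = background rate lacking mevalonate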
MT stabilize HCS: stabilizes microtubules in HeLa cells; % tubulin-high responders, % at 10 µM; hit rate 0.83% among 200,000; AID 2205; HeLa tubulin immunostaining HCS, 24 h; share of cells brighter than vehicle mean+2SD;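 active = plate Z-score above 3 for both tubulin-high and condensed-nucleus cell shares, with cell loss under 80%, at 10 µM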;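 also: anti alpha tubulin signal scored within the nucleus-defined area of each cell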
RAM network inh: inhibitors of the yeast RAM network; S. cerevisiae dse1pr::URA3 reporter, 5-FOA growth OD615, 2 d; analog-sensitive cbk1-as2 kinase mutant strain; inhibition, % at 50 µM; hit rate 1.8% among 190,000; AID 868;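 active = inhibition above a set limit, 3 SD over mean compound inhibition, cut at about 8.4% in these data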;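 also: 0% = DMSO-only wells with no growth and 100% = 10 µM 1-NA-PP1 full growth; inhibition rescues growth on 5-FOA so higher OD means more RAM inhibition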
BB579 growth dn: yeast BB579 growth reduction in restrictive medium; S. cerevisiae BB579 growth, OD615, 48 h; inhibition, % at 10 µM; hit rate 0.51% among 140,000;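 active = inhibition above a set limit, 3 SD over the mean compound inhibition, cut at about 44% in these data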
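Test system: Saccharomyces cerevisiae DeaD strain BB579, replicative lifespan model yeast | Buffer or medium: Restrictive CSMM-D medium | Doses: One dose, 10 µM compound with 0.25% DMSO | Incubation: 48 h exposure, 30 °C | Detection: Culture absorbance at 615 nm | Control set: Amphotericin B at 10 µg/mL as positive control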
RAM 5-FOA: RAM network inhibitors in efflux-deficient yeast; shares compounds with RAM network inh; S. cerevisiae efflux-deficient reporter strain, 5-FOA growth OD615, 2 days; max inhibition, %; 1,200 tested, under 10 active; AID 1305; call rule not given here;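 also: plate controls were vehicle for no effect and reference inhibitor for full effect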
Active calls of the source: *; / = no result shown. The list is not random: actives were taken first. Their share in the collection is about 3.5%.

SMILES	Yeast life ext	b-catenin transl	Efa HMGR inh	MT stabilize HCS	RAM network inh	BB579 growth dn	RAM 5-FOA
O=C(Cn1c(=O)oc2ccccc21)Nc1n[nH]c(=S)s1	/	0	/	/	/	/	/
COC(=O)CSc1ncnc2c(C)csc12	/	0	/	/	/	/	/
Cc1nn(Cc2ccccc2)c(Cl)c1C(=O)OCc1nnc(-c2ccccc2)o1	3	2	-5	2	16*	-67	2
O=C(NCc1ccccc1)c1ccc(S(=O)(=O)N2CCCc3ccccc32)cc1	-22	3	-2	4	12*	-70	3
Cc1cccc(NC(=O)CCC(=O)OCC(=O)c2ccc(Oc3ccc([N+](=O)[O-])cc3)cc2)c1	18	2	-5	2	21*	-34	3
COC(=O)c1sccc1NC(=S)N1CCN(C)CC1	/	0	-9	4	0	/	/
CCCCC1(CO)C(=O)N(c2ccccc2)N(c2ccccc2)C1=O	/	0	/	/	/	/	/
Cc1cccc(N(C)C(=S)Oc2ccc3ccccc3c2)c1	9	/	-3	3	12*	-59	3
O=C(Nc1ccc(F)cc1)c1sccc1SCc1cccc(C(F)(F)F)c1	-16	1	-10	3	14*	-41	3
CN(C)c1oc(-c2ccc(OCc3ccccc3)cc2)nc1C#N	-20	-1	0	5	14*	-24	3
NC1=NC(=Nc2cccc(S(=O)(=O)N3CCOCC3)c2)c2ccccc21	/	1	/	/	/	/	/
C#CCn1c(C)cc(C)c(S(=O)(=O)c2ccccc2)c1=O	/	0	1	2	2	/	/
Cc1nc(NCc2cccnc2)c2c3c(sc2n1)CCCC3	/	-2	-4	2	1	/	/
CCn1nc(C)c(CN2CCCC(CO)(Cc3cccc(Cl)c3)C2)c1C (stereo not drawn)	/	0	0	2	1	/	/
Cn1cc(CNCc2ccccc2OCC(O)CN2CCc3ccccc3C2)cn1 (stereo not drawn)	/	3	1	4	0	/	/
COc1ccc(-c2nc(CCNS(=O)(=O)c3ccc4c(c3)OCCO4)cs2)cc1	-10	2	-2	7	3	18	/
Cc1ccc(C(=O)C2CCN(C(=S)NCC3CCCO3)CC2)cc1 (stereo not drawn)	/	-2	-4	3	1	/	/
Cc1cccc(NC(=S)NC2CC3C=CC2C3)c1 (stereo not drawn)	/	0	/	/	/	/	/
COC(=O)Cc1ccc(N(Cc2ccccc2F)S(=O)(=O)c2ccc(C)cc2)cc1	10	-3	-8	1	20*	-11	3
O=C(O)c1ccc(Cl)c(S(=O)(=O)Nc2cccc(C(=O)Nc3cccc(C(F)(F)F)c3)c2)c1	/	0	2	4	12*	/	3
Cc1ccc(NC(=O)c2ccc(F)cc2)cc1S(=O)(=O)N1CCCCCC1	/	0	-4	3	12*	/	2
CCNc1nc(OC)nc(SCC(=O)Nc2ccccc2)n1	/	24	0	13*	2	/	/
COC(=O)c1ccccc1NC(=O)c1cccc(COc2ccccc2Cl)c1	-7	123*	-10	46*	12*	-12	3
O=C(Cn1nnc(-c2cccs2)n1)NNC(=O)c1ccccc1Cl	/	0	/	/	/	/	/
CSc1ccccc1-c1nnc(-c2ccc(C)cc2)o1	-8	/	-5	1	14*	-55	1
CCCSc1nc(NCc2ccco2)c2c3c(sc2n1)COC(C)(C)C3	-22	-2	-5	2	13*	-31	7
Cc1ccc(S(=O)(=O)Nc2nc3ccccc3nc2NCC2CCCO2)cc1C (stereo not drawn)	/	1	/	/	/	/	/
O=C(C1CC1)N(Cc1ccco1)c1nc(-c2ccccc2)cs1	-16	0	2	3	12*	-13	3
C=CCNC(=O)COC(=O)COc1ccc(Cl)cc1	/	-3	2	2	1	/	/
